Laboratory results as given in ChEMBL document CHEMBL1125672, “2-acetylpyridine thiosemicarbazones. 13. Derivatives with antifilarial activity” (1991).

Tests used:
Format in all cases: functional
Onchocerca gutturosa [1] = assay: Mean motility score for treated Onchocerca gutturosa involving LLCMK2 feeder cells at a concentration of 4.88*10e-8M at 2.5 h
How it was run: (§1)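 Single male O. gutturosa worms (obtained following abattoir slaughter) per well in Eagle's MEM with 10% heat-inactivated fetal calf serum, penicillin, streptomycin, amphotericin B and bicarbonate, over LLCMK2 feeder cells, 5% CO2 in air. Drug dissolved in DMSO; controls received matched DMSO ≤0.016%. Motility scored 0 (immotile) to 10 (maximum control activity) every 30 min to 4.5 h, then days 1, 2, 3, 4, 7.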

Onchocerca gutturosa [2] = assay: Mean motility score for treated Onchocerca gutturosa involving LLCMK2 feeder cells at a concentration of 3.1*10e-6 M at 3 h; how it was run: as §1
Onchocerca gutturosa [3] = assay: Mean motility score for treated Onchocerca gutturosa involving LLCMK2 feeder cells at a concentration of 4.88*10e-8M at 96 h; how it was run: as §1
Onchocerca gutturosa [4] = assay: Mean motility score for treated Onchocerca gutturosa involving LLCMK2 feeder cells at a concentration of 4.88*10e-8M at 1 h; how it was run: as §1
Onchocerca gutturosa [5] = assay: Mean motility score for treated Onchocerca gutturosa involving LLCMK2 feeder cells at a concentration of 1.95*10e-8 M at 2 h
How it was run: (§2)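 One male O. gutturosa per well over LLCMK2 feeder cells in MEM with 10% heat-inactivated FCS, antibiotics and bicarbonate, 5% CO2; compound introduced in DMSO (≤0.016%, equal DMSO in controls). Motility scored 0 (immotile) to 10 (maximal control activity) every 30 min to 4.5 h, then at 1, 2, 3, 4 and 7 days.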

Onchocerca gutturosa [6] = assay: Colorimetric quantification of male Onchocerca gutturosa viability, expressed as % inhibition of formazan formation at 1.95*10e-7 M conc. by using tetrazolium Dye MTT assay
How it was run: (§3)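 Single intact male O. gutturosa, cultured with LLCMK2 feeder cells in MEM + 10% heat-inactivated FCS (5% CO2), drug added from DMSO (≤0.016% DMSO in controls). MTT read after 168 h: worm in 0.5 mg/mL MTT, 30 min at 36.5 °C, formazan solubilized in DMSO 1 h at room temperature, absorbance 490 nm vs DMSO blank.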

Onchocerca gutturosa [7] = assay: Mean motility score for treated Onchocerca gutturosa involving LLCMK2 feeder cells at a concentration of 3.05*10e-8 M at 1 h; how it was run: as §2
Onchocerca gutturosa [8] = assay: Colorimetric quantification of male Onchocerca gutturosa viability, expressed as % inhibition of formazan formation at 3.1*10e-6 M conc. by using tetrazolium Dye MTT assay; how it was run: as §3
Onchocerca gutturosa [9] = assay: Mean motility score for treated Onchocerca gutturosa involving LLCMK2 feeder cells at a concentration of 4.88*10e-8M at 24 h; how it was run: as §1
Onchocerca gutturosa [10] = assay: Mean motility score for treated Onchocerca gutturosa involving LLCMK2 feeder cells at a concentration of 1.95*10e-8 M at 1 h; how it was run: as §2
Onchocerca gutturosa [11] = assay: Mean motility score for treated Onchocerca gutturosa involving LLCMK2 feeder cells at a concentration of 4.88*10e-8M at 3 h; how it was run: as §1
Onchocerca volvulus = assay: Colorimetric quantification of male Onchocerca volvulus viability, expressed as % inhibition of formazan formation at 5*10e-6 M conc. by using tetrazolium Dye MTT assay
How it was run: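 Male O. volvulus dissected from human nodules within 24 h (kept in medium on ice), cultured without feeder cells in medium with 10% serum; drug from DMSO stock. MTT after 96 h: single worm, 0.5 mg/mL MTT, 30 min at 36.5 °C, formazan dissolved in DMSO 1 h at room temperature, absorbance 490 nm against DMSO blank.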

Onchocerca gutturosa [12] = assay: Mean motility score for treated Onchocerca gutturosa involving LLCMK2 feeder cells at a concentration of 1.95*10e-8 M at 0.5 h; how it was run: as §2
Onchocerca gutturosa [13] = assay: Mean motility score for treated Onchocerca gutturosa involving LLCMK2 feeder cells at a concentration of 4.88*10e-8M at 4.5 h; how it was run: as §1
Onchocerca gutturosa [14] = assay: Mean motility score for treated Onchocerca gutturosa involving LLCMK2 feeder cells at a concentration of 4.88*10e-8M at 48 h; how it was run: as §1
Onchocerca gutturosa [15] = assay: Mean motility score for treated Onchocerca gutturosa involving LLCMK2 feeder cells at a concentration of 3.1*10e-6 M at 24 h; how it was run: as §1
Onchocerca gutturosa [16] = assay: Mean motility score for treated Onchocerca gutturosa involving LLCMK2 feeder cells at a concentration of 1.95*10e-8 M at 168 h; how it was run: as §2
Onchocerca gutturosa [17] = assay: Mean motility score for treated Onchocerca gutturosa involving LLCMK2 feeder cells at a concentration of 3.1*10e-6 M at 48 h; how it was run: as §1
Onchocerca gutturosa [18] = assay: Mean motility score for treated Onchocerca gutturosa involving LLCMK2 feeder cells at a concentration of 4.88*10e-8M at 1.5 h; how it was run: as §1
Onchocerca gutturosa [19] = assay: Mean motility score for treated Onchocerca gutturosa involving LLCMK2 feeder cells at a concentration of 3.1*10e-6 M at 1.5 h; how it was run: as §1
Onchocerca gutturosa [20] = assay: Mean motility score for treated Onchocerca gutturosa involving LLCMK2 feeder cells at a concentration of 3.05*10e-8 M at 2 h; details: in the assay text read “3.05*10e-9 M” for “3.05*10e-8 M”; how it was run: as §2
Onchocerca gutturosa [21] = assay: Mean motility score for treated Onchocerca gutturosa involving LLCMK2 feeder cells at a concentration of 3.05*10e-8 M at 2.5 h; details: in the assay text read “3.05*10e-9 M” for “3.05*10e-8 M”; how it was run: as §2
Onchocerca gutturosa [22] = assay: Mean motility score for treated Onchocerca gutturosa involving LLCMK2 feeder cells at a concentration of 3.05*10e-9 M at 0.5 h; how it was run: as §2
Onchocerca gutturosa [23] = assay: Mean motility score for treated Onchocerca gutturosa involving LLCMK2 feeder cells at a concentration of 1.21*10e-8M at 1.5 h; how it was run: as §2
Onchocerca gutturosa [24] = assay: Mean motility score for treated Onchocerca gutturosa involving LLCMK2 feeder cells at a concentration of 1.21*10e-8M at 24 h; how it was run: as §2
Onchocerca gutturosa [25] = assay: Mean motility score for treated Onchocerca gutturosa involving LLCMK2 feeder cells at a concentration of 3.05*10e-9 M at 2 h; how it was run: as §1
Onchocerca gutturosa [26] = assay: Mean motility score for treated Onchocerca gutturosa involving LLCMK2 feeder cells at a concentration of 1.21*10e-8M at 72 h; how it was run: as §2
Onchocerca gutturosa [27] = assay: Mean motility score for treated Onchocerca gutturosa involving LLCMK2 feeder cells at a concentration of 1.21*10e-8M at 0.5 h; how it was run: as §2
Onchocerca gutturosa [28] = assay: Mean motility score for treated Onchocerca gutturosa involving LLCMK2 feeder cells at a concentration of 3.05*10e-9 M at 2.5 h; how it was run: as §1
Onchocerca gutturosa [29] = assay: Mean motility score for treated Onchocerca gutturosa involving LLCMK2 feeder cells at a concentration of 3.05*10e-9 M at 1 h; how it was run: as §2
Onchocerca gutturosa [30] = assay: Mean motility score for treated Onchocerca gutturosa involving LLCMK2 feeder cells at a concentration of 1.21*10e-8M at 48 h; how it was run: as §2
Onchocerca gutturosa [31] = assay: Mean motility score for treated Onchocerca gutturosa involving LLCMK2 feeder cells at a concentration of 1.94*10e-7M at 0.5 h; how it was run: as §2
Onchocerca gutturosa [32] = assay: Colorimetric quantification of male Onchocerca gutturosa viability, expressed as % inhibition of formazan formation at 1.21*10e-8M conc. by using tetrazolium Dye MTT assay; how it was run: as §3
Onchocerca gutturosa [33] = assay: Mean motility score for treated Onchocerca gutturosa involving LLCMK2 feeder cells at a concentration of 1.21*10e-8M at 1 h; how it was run: as §2

C/C(=N\NC(=S)N1CCCCCC1)c1ccccn1
Motility (Onchocerca gutturosa [1]): 8.3 | Motility (Onchocerca gutturosa [2]): 9.3 | Motility (Onchocerca gutturosa [3]): 1.5 | Motility (Onchocerca gutturosa [4]): 9 | Motility (Onchocerca gutturosa [5]): 9.3 | Inhibition (Onchocerca gutturosa [6]): 70.4% | Motility (Onchocerca gutturosa [7]): 9 | Inhibition (Onchocerca gutturosa [8]): 90.2% | Motility (Onchocerca gutturosa [9]): 4 | Motility (Onchocerca gutturosa [10]): 9.5 | Motility (Onchocerca gutturosa [11]): 9 | Inhibition (Onchocerca volvulus): 58.2% | Motility (Onchocerca gutturosa [12]): 8.8 | Motility (Onchocerca gutturosa [13]): 9.8 | Motility (Onchocerca gutturosa [14]): 4 | Motility (Onchocerca gutturosa [15]): 4 | Motility (Onchocerca gutturosa [16]): 0 | Motility (Onchocerca gutturosa [17]): 2.8 | Motility (Onchocerca gutturosa [18]): 8.5 | Motility (Onchocerca gutturosa [19]): 9.8 | Motility (Onchocerca gutturosa [20]): 9.8 | Motility (Onchocerca gutturosa [21]): 8.3

C/C(=N\NC(S)=Nc1ccccc1N)c1ccccn1
Motility (Onchocerca gutturosa [22]): 8.8 | Motility (Onchocerca gutturosa [23]): 4.3 | Motility (Onchocerca gutturosa [24]): 9 | Motility (Onchocerca gutturosa [25]): 7.5 | Motility (Onchocerca gutturosa [26]): 6.8 | Motility (Onchocerca gutturosa [27]): 9 | Motility (Onchocerca gutturosa [28]): 7.5 | Motility (Onchocerca gutturosa [29]): 8.8 | Motility (Onchocerca gutturosa [30]): 7.3 | Motility (Onchocerca gutturosa [31]): 9.8 | Inhibition (Onchocerca gutturosa [32]): 27.9% | Motility (Onchocerca gutturosa [33]): 8.5
